This note sets out measurements from ChEMBL document CHEMBL1649111, “Restoration of susceptibility of intracellular methicillin-resistant Staphylococcus aureus to beta-lactams: comparison of strains, cells, and antibiotics” (Antimicrob Agents Chemother, 2008).

What all share (format): functional
In assay [1] the test system is Staphylococcus aureus. Nature of the assay: Antimicrobial activity against hospital acquired methicillin-resistant and vancomycin-intermediate Staphylococcus aureus VRS2 obtained from wound, skin and soft tissue infection of patient infected in human THP-1 cells assessed as increase in bacterial count from original inoculum at low compound concentration after 24 hrs at pH 5.5. In short, it runs like this:
(§1)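 Human THP-1 macrophages infected with each S. aureus strain. Cloxacillin added extracellularly at about 0.01× to 100× the broth MIC measured at pH 5.5, with gentamicin 0.5 mg/liter to stop extracellular growth. Incubated 24 h. CFU counted per mg cell protein as change from the post-phagocytosis inoculum, n = 3. Emin, Emax and EC50 from a Hill fit; static concentration by graphical interpolation.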

The subject of assay [2] is Staphylococcus aureus. Nature of the assay: Antimicrobial activity against hospital acquired methicillin-resistant and vancomycin-intermediate Staphylococcus aureus VRS2 obtained from wound, skin and soft tissue infection of patient infected in human THP-1 cells assessed as decrease in bacterial count from original inoculum at high compound concentration after 24 hrs at pH 5.5. The procedure, abridged:
as §1

For assay [3], the system named is Staphylococcus aureus. Nature of the assay: Antimicrobial activity against Panton-valentine leukocidin positive community acquired methicillin-resistant Staphylococcus aureus NRS192 obtained from patient with pneumonia and septic arthritis infected in human THP-1 cells assessed as decrease in bacterial count from original inoculum at high compound concentration after 24 hrs at pH 5.5. The procedure, abridged:
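Bacteria phagocytosed by unactivated human THP-1 macrophages, then incubated 24 h with extracellular antibiotic at about 0.01× to 100× the pH 5.5 broth MIC. CFU per mg cell protein counted against the original inoculum, n = 3. A Hill-equation fit (slope factor 1) gave Emin and Emax, extrapolated to infinitely low and high concentration, and EC50. Static concentration was graphically interpolated.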

Assay [4] deals with Staphylococcus aureus. Nature of the assay: Bacteriostatic activity against hospital acquired methicillin-resistant Staphylococcus aureus N4120210 infected in human THP-1 cells assessed as decrease in bacterial growth after 24 hrs at pH 5.5. In short, it runs like this:
as §1

On to `Cc1onc(-c2ccccc2Cl)c1C(=O)N[C@@H]1C(=O)N2[C@@H]1SC(C)(C)[C@@H]2C(=O)O` [CLOXACILLIN], for which the log10cfu with Staphylococcus aureus [1] is 1.69; in the assay with Staphylococcus aureus [2] it was 0.78; in the assay on Staphylococcus aureus [3] it was 0.68. In addition, the Activity in the assay on Staphylococcus aureus [4] is 35.5 ×MIC.
